Compound activity deposited in PubChem by The Scripps Research Institute Molecular Screening Center.
TAAR1 ag = human TAAR1 agonists, primary screen, Fluo-8 calcium fluorescence, CHO RD-HGA16 cells; Trace amine-associated receptor 1 (Homo sapiens), Q96RJ0; vehicle wells 0%, saturating PEA agonist 100%; activation, % at 3 µM; 360,000 tested, 0.99% active; AID 624467, 2012;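 active = activation above the mean activation of all test compounds in the run plus 3 SD, cut at about 38% in these data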
Target sequence (Q96RJ0 whole entry, looked up): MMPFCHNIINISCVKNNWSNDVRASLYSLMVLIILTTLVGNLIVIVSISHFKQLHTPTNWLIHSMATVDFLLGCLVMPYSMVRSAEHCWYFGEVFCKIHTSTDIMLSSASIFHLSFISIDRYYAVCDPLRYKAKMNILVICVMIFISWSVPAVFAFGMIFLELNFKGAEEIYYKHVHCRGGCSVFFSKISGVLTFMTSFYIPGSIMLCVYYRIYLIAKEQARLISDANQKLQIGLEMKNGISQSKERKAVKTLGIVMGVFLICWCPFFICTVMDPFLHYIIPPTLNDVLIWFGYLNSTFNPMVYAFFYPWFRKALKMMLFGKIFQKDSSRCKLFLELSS
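Signal – calcium-sensitive Fluo-8 signal, excitation 470-495, emission 515-575 nm · System – RD-HGA16 (CHO) cells co-expressing Gα16 and hTAAR1 · Incubation – 17-24 h seeding, 75 min 37 °C dye, 30 min RT · Compound dosing – 3 µM single concentration · Repeats – no replicates (n 1)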
NS3 helicase inh = inhibitors of HCV NS3 helicase, primary screen, biochemical, Cy5 molecular beacon fluorescence | NS3 helicase DNA unwinding | inhibition, % at 10.9 µM | 290,000 tested, 0.56% active | AID 1800, 2009;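 active = inhibition above the mean of all tested compounds plus 3 SD, set per campaign, cut at about 35% in these data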;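 note: 0% = DMSO wells and 100% = thioflavine S control wells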
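Measured by: Cy5 fluorescence, 0 and 60 min reads / Assay system: NS3 helicase fragment of HCV / Control set: low DMSO, high thioflavine S at 110 µM / Times: 1 h reaction at 25 °C, ATP-initiated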
rCAG binder = binders of r(CAG) RNA repeats, primary screen, biochemical, fluorescence | r(CAG) RNA repeat, TO-PRO-1 dye displacement fluorescence | inhibition, % at 3 µM | 370,000 tested, 1.3% active | AID 651821, 2012;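 active = inhibition above the plate cutoff, the mean of all test compounds on that plate plus 3 SD, cut at about 35% in these data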;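 note: 0% = DMSO alone and 100% = 100 µM mitoxantrone as full dye displacement; higher means more dye released from RNA so lower well fluorescence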
HCV core dimer = inhibitors of HCV core protein dimerization, primary screen, biochemical, TR-FRET, high-throughput | TR-FRET GST/Flag-core106 dimerization, 1536-well | inhibition, % at 5 µM | 300,000 tested, 0.33% active;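 active = inhibition above the mean of all tested compounds plus 3 SD, set per screening campaign, cut at about 45% in these data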
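Assay system: Tagged HCV core106 pair (GST and Flag) | Buffer or medium: KF-containing HEPES buffer, pH 7.45, DTT, CHAPS, BSA | Also added: Eu donor and XL665 acceptor anti-tag antibodies | Dosing: One concentration, 5 µM, in 0.5% DMSO | Timing: 4 h at 22.5 °C | Technique: TR-FRET 671 and 617 nm emission | Repeats: Singlicate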
TAAR1 antagonist = human TAAR1 antagonists, primary screen, Fluo-8 calcium fluorescence, CHO RD-HGA16 cells; Trace amine-associated receptor 1 (Homo sapiens), Q96RJ0; antagonist; inhibition, % at 3 µM; 360,000 tested, 1.5% active;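 active = inhibition above a per-plate cutoff, the mean inhibition of test compounds on that plate plus 3 SD, cut at about 49% in these data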;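 note: 0% = DMSO plus EC80 beta-PEA response and 100% = DMSO alone without agonist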
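Test system: CHO RD-HGA16 cells bearing hTAAR1 | Reagent: β-PEA, EC80 | Compound dosing: 3 µM, single point | Schedule: Dye loading 75 min at 37 °C, then 30 min room temperature | Signal: Calcium fluorescence with Fluo-8 | Evaluation: Percent inhibition of PEA-evoked calcium signal, max/basal emission ratio | Control set: DMSO-only wells and EC80 β-PEA-stimulated wells | Repeats: Singlicate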
rCAG bind conf = small molecules binding CAG repeat RNA – biochemical, fluorescence, confirmation; shares compounds with rCAG binder; r(CAG) RNA repeat, TO-PRO-1 dye displacement fluorescence; inhibition, % at 3 µM; 4,300 tested, 70% active; AID 652065, 2013;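 active = inhibition above a per-plate cutoff, the mean inhibition of sample wells plus 3 SD, cut at about 35% in these data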;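 note: loss of TO-PRO-1 fluorescence as compound displaces dye from 1x1 AA loop RNA; 0% = DMSO only wells and 100% = 100 µM mitoxantrone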
dCAG dye counter = displacement of TO-PRO-1 from CAG DNA duplex, counter-screen for rCAG RNA repeat binder project, biochemical, fluorescence, TO-PRO-1 dye, d(CAG) DNA oligo; AID 652068, 2013; 4,300 tested, 94% active; inhibition, % at 3 µM; shares compounds with rCAG binder; d(CAG) DNA oligo TO-PRO-1 dye displacement;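 active = inhibition above its plate's cutoff, the mean test-well inhibition plus 3 SD, cut at about 4.8% in these data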;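 note: 0% = DNA dye mix with DMSO and 100% = 100 µM mitoxantrone; hits displace the dye from DNA and so lower well fluorescence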
Starred values were filed as active, the others as inactive; x = no result shown. Only some compounds are listed: those with a hit (about 3.7% of all), similar ones and a draw of the others.

SMILES	TAAR1 ag	NS3 helicase inh	rCAG binder	HCV core dimer	TAAR1 antagonist	rCAG bind conf	dCAG dye counter
COc1ccc(C(=O)OCC(=O)Nc2ncc([N+](=O)[O-])s2)cc1OC	1	x	52*	x	9	74*	41*
COc1ccc(Cc2nnc(SCC(=O)Nc3cc(Cl)ccc3OC)[nH]c2=O)cc1	0	x	51*	6	-19	50*	16*
Cc1nnc(SC(C(=O)Nc2ccc(Cl)c([N+](=O)[O-])c2)c2ccccc2)[nH]c1=O (stereo not drawn)	5	-14	61*	4	-24	40*	12*
CCCCOCCCNC(=O)C[C@H]1C[C@@]2(C(=O)OC)C(=C[C@H](C(C)C)O[C@@H]2C2CC2)N(CCC2=CCCCC2)C1=O	x	x	6	x	x	x	x
Cc1cccc(NC(=S)Nc2cccc3ccccc23)c1	-1	-1	12	0	-4	x	x
C/C(C=Nn1c(-c2ccc(F)cc2)n[nH]c1=S)=C/c1ccco1	x	x	34	x	x	x	x
Cc1ccc(N(C(=O)c2csnn2)C(C(=O)NCc2ccccc2)c2cccnc2)cc1 (stereo not drawn)	-2	1	1	-2	0	x	x
Cc1ccc(S(=O)(=O)Nc2c(C(=O)O)[nH]c3ccccc23)c(C)c1	0	-12	58*	6	-13	30	7.3*
COc1cc(/C=C(/C#N)c2ccc(F)cc2)ccc1OCc1ccc(C(=O)O)o1	5	13	52*	4	-21	46*	10*
Cc1ccc(-n2c(SCC(=O)NNC(=S)Nc3ccccc3)nc3ccccc3c2=O)cc1	3	11	55*	-3	-25	42*	18*
O=c1cc(-c2ccccc2)[nH]n1-c1nc2ccccc2[nH]1	1	0	65*	-8	-4	16	9.1*
O=S(=O)(Nc1ccc(Br)cc1)c1cccc(NS(=O)(=O)c2cccs2)c1	14	x	37*	x	22	29	6.9*
Nc1ccc(S(=O)(=O)Nc2nc(-c3ccccc3)cc(-c3ccccc3O)n2)cc1	9	x	58*	x	-12	54*	18*
O=C(COc1ccc(Cl)cc1)NCc1ccccc1	2	-3	-9	-3	-7	x	x
COc1cccc(C(=O)/C=C/Nc2ccc(S(=O)(=O)Nc3cc(OC)nc(OC)n3)cc2)c1	3	-14	45*	12	-16	54*	19*
O=C(/C=C/c1ccccc1)NC(NC(=S)Nc1cccc(O)c1)C(Cl)(Cl)Cl (stereo not drawn)	9	7	24	7	0	x	x
CCc1ccc(-c2cc(C(=O)N/N=C/c3ccccn3)[nH]n2)cc1	10	-5	1	4	1	x	x
Cc1ccc(NS(=O)(=O)c2cc(C(=O)Nc3cccc([N+](=O)[O-])c3)ccc2C)cc1	1	2	22	4	2	x	x
CC(C)N1Cc2nnn(Cc3ccccc3)c2-c2cc(F)ccc2S1(=O)=O	x	x	-2	x	x	x	x
O=C1CC(c2ccc(O)c(O)c2)Oc2c1ccc(O)c2O (stereo not drawn)	1	x	48*	-7	-32	49*	21*
Nc1cc2cccnc2cc1Cl	2	x	41*	x	23	5	1
CCC1CCc2c(sc(NC(=O)C3CC=CCC3C(=O)O)c2C#N)C1 (stereo not drawn)	-1	34	59*	10	1	39*	11*
COc1ccccc1CC(=O)NCCN1C(=O)C2C3C=CC(C3)C2C1=O (stereo not drawn)	x	x	4	x	x	x	x
Cc1ccc(NC(=O)c2ccc(NCCN)c([N+](=O)[O-])c2)cc1Cl	3	-86	38*	-7	3	22	-2
COc1cccc(NC(=O)CN(C)C(=O)c2cc3ccccc3cc2OC)c1	2	x	4	x	7	x	x
C=CCN1CCc2c(cc(O)c(O)c2Cl)C(c2ccccc2)C1 (stereo not drawn)	-2	x	6	8	-24	x	x
